The test system of the assay is CAspII. Briefly: Michaelis-Menten kinetics of L-asparagine hydrolysis. The format is biochemical, uncultured Gemmatimonadota bacterium. The note with it: free enzyme; assay pH and temperature only in supplement. A digest of the protocol: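 Synthetic codon-optimised gene fused to a C-terminal His6 tag in pET21a(+) and expressed in E. coli. Mid-log cultures in LB were induced with 0.2 mM IPTG for 3 hours at 30°C. Protein was purified on nickel-agarose; the preparation was enriched but not fully pure. Km was fitted to the classical Michaelis-Menten equation with L-asparagine as substrate, reported as mean ± SEM.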

The source of these data is article PMC7797908 (iScience, 2021).

Molecules are shown by their SMILES.

As a reminder, the Km is the substrate concentration at which the rate is half of its maximum. On to `NC(=O)C[C@H](N)C(=O)O` [L-asparagine], for which the Michaelis constant (Km) amounted to 350 ± 20 µM.
